From the array DNA melting data of Ke et al. (doi:10.1101/2024.01.08.574731) come the findings set out here.

Data set [1] in a line: folding enthalpy; higher = less favourable; fluorescence melt of hairpins on a sequencing array, two-state fit. The following applies: sodium 0.088 M. An outline of the steps: (§1)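 Folding enthalpy and melting temperature come from bootstrapped two-state fits to Cy3 fluorescence of library hairpins carrying annealed Cy3 and quencher oligos on a sequenced MiSeq flow cell. Imaging was done in 50 mM Na-HEPES pH 8.0, 25 mM NaCl, stepping by 2.5 °C up to 60 °C, and signals were normalised to pre-quench Cy3 and to control constructs. Results of four replicates were combined by inverse variance, and fitted temperatures were raised by 9.35 °C to match UV melts.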

Data set [2] in a line: melting temperature; fluorescence melt of hairpins on a sequencing array, two-state fit, raised by 9.35 °C to match UV melts. The settings on record: sodium 0.088 M. In outline: as §1

Take GTTCTCGGAAACGAGAGC (.(((((....))))).): the folding enthalpy in data set [1] is -27.5 kcal/mol. Besides, the Tm in data set [2] turned out to be 48.2 °C.

Consider GTTCTCTCGAAAGAGAAC (((..(((....)))))), for which the folding enthalpy in data set [1] is -34.5 kcal/mol. For the same sequence, the Tm in data set [2] was found to be 51.1 °C.

With GTTCTGAAAAGAAC (((((....))))), in data set [1], the folding enthalpy is -27.5 kcal/mol. For the same sequence, the Tm in data set [2] worked out at 47 °C.

Take GTTCTGCGAAAGCATAAC (((.(((....))).))): the folding enthalpy in data set [1] was -25 kcal/mol. For the same sequence, the Tm in data set [2] is 43.7 °C.

Turning to GTTCTGGCGAAAGCCAAC (((..(((....)))))), the folding enthalpy in data set [1] is -7.18 kcal/mol. The Tm in data set [2] was found to be 19.8 °C.

On to GTTCTGGGAAACCAGAGC (.(((((....))))).), for which the folding enthalpy in data set [1] was -24.2 kcal/mol. Besides, the Tm in data set [2] was 46.3 °C.

On to GTTCTGGGAAACTAGAGC (.(((.(....).))).), for which the folding enthalpy in data set [1] was -8.92 kcal/mol. For the same sequence, the Tm in data set [2] was determined as 24.9 °C.

Consider GTTCTTCCGAAAGGAAAC (((..(((....)))))), for which the folding enthalpy in data set [1] was -13.6 kcal/mol. Moreover, the Tm in data set [2] amounted to 27.5 °C.

Regarding GTTCTTCGAAAGAATAAC (((.(((....))).))), the folding enthalpy in data set [1] is -15.6 kcal/mol. In addition, the Tm in data set [2] amounted to 33.6 °C.

On to GTTCTTGAAAAAGAAC ((((((....)))))), for which the folding enthalpy in data set [1] was -34.2 kcal/mol. The Tm in data set [2] worked out at 46.9 °C.

Turning to GTTCTTGGAAACAGGAAC ((((.((....)).)))), the folding enthalpy in data set [1] is -34.1 kcal/mol. Further, the Tm in data set [2] came to 39.9 °C.

For the sequence GTTGAACCGAAAGGTAAC (((..(((....)))))), the folding enthalpy in data set [1] was -12.9 kcal/mol. Besides, the Tm in data set [2] worked out at 31.1 °C.

Regarding GTTGAAGGAAACTCCAAC ((((.((....)).)))), the folding enthalpy in data set [1] is -17.5 kcal/mol. Moreover, the Tm in data set [2] was determined as 29.5 °C.

Regarding GTTGAAGGAAACTTCAAC (((((((....))))))), in data set [1], the folding enthalpy is -51.5 kcal/mol. The Tm in data set [2] was found to be 54.2 °C.

As to GTTGACGAAAGTCAAAAC ((((((....)))..))), the folding enthalpy in data set [1] is -11.5 kcal/mol. Besides, the Tm in data set [2] came out at 38.4 °C.

As to GTTGACGAAAGTCATAAC ((((((....)))..))), in data set [1], the folding enthalpy was -12.9 kcal/mol. Besides, the Tm in data set [2] came out at 33.5 °C.

In the case of GTTGACGAAAGTCGCAAC ((((((....)))..))), the folding enthalpy in data set [1] was -13.3 kcal/mol. Moreover, in data set [2], the Tm was 31 °C.

Turning to GTTGACGAAAGTCGGAAC ((((((....)))..))), the folding enthalpy in data set [1] is -8.87 kcal/mol. Moreover, in data set [2], the Tm was determined as 32.7 °C.

As for GTTGACGAAAGTCTCAAC ((((((....)))..))), in data set [1], the folding enthalpy is -9.94 kcal/mol. Also, the Tm in data set [2] was determined as 28 °C.

With GTTGACGAAAGTCTTAAC ((((((....)))..))), in data set [1], the folding enthalpy was -10 kcal/mol. The Tm in data set [2] amounted to 28.1 °C.

For GTTGAGACGAAAGTCAAC (((..(((....)))))), the folding enthalpy in data set [1] is -15.6 kcal/mol. The Tm in data set [2] is 38.4 °C.

With GTTGAGCGAAAGCTAAAC (((.(((....))).))), in data set [1], the folding enthalpy was -26.5 kcal/mol. In addition, in data set [2], the Tm worked out at 48 °C.

As to GTTGAGGGAAACCTTAAC (((.(((....))).))), the folding enthalpy in data set [1] is -31.4 kcal/mol. The Tm in data set [2] was found to be 37 °C.

With GTTGAGGGAAACCTTGAC ((..(((....)))..)), the folding enthalpy in data set [1] was -12 kcal/mol. In addition, the Tm in data set [2] worked out at 29.7 °C.

Consider GTTGAGGGAAACTTCAAC (((((.(....).))))), for which the folding enthalpy in data set [1] is -33.6 kcal/mol. Besides, the Tm in data set [2] amounted to 40.5 °C.

As for GTTGATGAAAATCAAC ((((((....)))))), in data set [1], the folding enthalpy was -33.9 kcal/mol. The Tm in data set [2] amounted to 52.4 °C.

With GTTGCACCGAAAGGTAAC (((..(((....)))))), the folding enthalpy in data set [1] was -14.4 kcal/mol. Further, the Tm in data set [2] turned out to be 30.4 °C.

Consider GTTGCAGCGAAAGCTAAC (((..(((....)))))), for which, in data set [1], the folding enthalpy was -11.6 kcal/mol. In addition, the Tm in data set [2] is 29.2 °C.

In the case of GTTGCAGGAAACTACAAC ((((.((....)).)))), the folding enthalpy in data set [1] is -27.6 kcal/mol. Further, the Tm in data set [2] turned out to be 37 °C.

Consider GTTGCCGAAAGGCACAAC ((((((....)))..))), for which the folding enthalpy in data set [1] is -8.02 kcal/mol. Moreover, the Tm in data set [2] was determined as 35.7 °C.

On to GTTGCCGAAAGGCCGAAC ((((((....)))..))), for which the folding enthalpy in data set [1] was -7.22 kcal/mol. In addition, the Tm in data set [2] worked out at 27.1 °C.

Turning to GTTGCCGGAAACGGCAGC (.(((((....))))).), the folding enthalpy in data set [1] was -14.4 kcal/mol. In addition, the Tm in data set [2] amounted to 57.5 °C.

For the sequence GTTGCGCCGAAAGGCAAC (((..(((....)))))), the folding enthalpy in data set [1] was -13.2 kcal/mol. Also, the Tm in data set [2] came out at 42.4 °C.

With GTTGCGCGAAAGCGTAAC (((.(((....))).))), the folding enthalpy in data set [1] is -29.8 kcal/mol. Besides, in data set [2], the Tm stood at 58.1 °C.

As to GTTGCTCGAAAGAGAAAC (((.(((....))).))), the folding enthalpy in data set [1] was -32.3 kcal/mol. In addition, in data set [2], the Tm came to 48 °C.

As for GTTGCTCGAAAGAGGAAC (((.(((....))).))), the folding enthalpy in data set [1] was -38.2 kcal/mol. Besides, the Tm in data set [2] is 53.9 °C.

Regarding GTTGCTGGAAACAGTGAC ((..(((....)))..)), the folding enthalpy in data set [1] was -28.4 kcal/mol. In data set [2], the Tm amounted to 39.2 °C.

For the sequence GTTGGACGAAAGTCGAAC (((.(((....))).))), the folding enthalpy in data set [1] was -16.8 kcal/mol. The Tm in data set [2] worked out at 49.1 °C.

For the sequence GTTGGAGGAAACTCCAAC (((((((....))))))), the folding enthalpy in data set [1] is -36 kcal/mol. Also, in data set [2], the Tm came out at 60.8 °C.

On to GTTGGAGGAAACTTCGAC ((.(.((....)).).)), for which the folding enthalpy in data set [1] is -24.3 kcal/mol. Moreover, the Tm in data set [2] stood at 34.2 °C.

Regarding GTTGGATCGAAAGATAAC (((..(((....)))))), the folding enthalpy in data set [1] is -6.79 kcal/mol. Further, the Tm in data set [2] is 27.3 °C.

With GTTGGCCGAAAGGCAAAC (((.(((....))).))), in data set [1], the folding enthalpy was -21.8 kcal/mol. Moreover, the Tm in data set [2] came to 56.8 °C.

GTTGGCGAAAGCCATAAC ((((((....)))..))): the folding enthalpy in data set [1] was -10.2 kcal/mol. For the same sequence, in data set [2], the Tm turned out to be 35.7 °C.

With GTTGGCGAAAGCCGAAC ((((((....))).))), in data set [1], the folding enthalpy is -13.8 kcal/mol. In addition, the Tm in data set [2] came to 50.5 °C.

GTTGGCGAAAGCCTCAAC ((((((....)))..))): the folding enthalpy in data set [1] is -10.6 kcal/mol. Besides, the Tm in data set [2] was 29.9 °C.

On to GTTGGCGGAAACGCTAAC (((.(((....))).))), for which, in data set [1], the folding enthalpy was -30.9 kcal/mol. Moreover, the Tm in data set [2] was 53.1 °C.

On to GTTGGGAAACCAAC (((((....))))), for which, in data set [1], the folding enthalpy is -27.9 kcal/mol. In data set [2], the Tm was determined as 51.7 °C.

For the sequence GTTGGGCCGAAAGGCAAC (((..(((....)))))), the folding enthalpy in data set [1] was -15.3 kcal/mol. Moreover, the Tm in data set [2] was 45.4 °C.

GTTGGGGGAAACCCCAAC (((((((....))))))): the folding enthalpy in data set [1] was -45.9 kcal/mol. Moreover, the Tm in data set [2] came out at 65.6 °C.

Turning to GTTGGGGGAAACCCTAAC (((.(((....))).))), in data set [1], the folding enthalpy was -26.6 kcal/mol. Also, the Tm in data set [2] stood at 45.1 °C.

For the sequence GTTGGGGGAAACCCTGAC ((..(((....)))..)), the folding enthalpy in data set [1] is -23.8 kcal/mol. Besides, the Tm in data set [2] is 35.6 °C.

For the sequence GTTGGGGGAAACCTCGAC ((.(.((....)).).)), the folding enthalpy in data set [1] was -23.5 kcal/mol. For the same sequence, the Tm in data set [2] is 34.7 °C.

Take GTTGGGGGAAACTCCAGC (.(((.(....).))).): in data set [1], the folding enthalpy is -23.5 kcal/mol. The Tm in data set [2] was determined as 35.8 °C.

As for GTTGGTCGAAAGACAAAC (((.(((....))).))), the folding enthalpy in data set [1] was -26.5 kcal/mol. In data set [2], the Tm worked out at 48.5 °C.

As for GTTGGTCGAAAGACTAAC (((.(((....))).))), in data set [1], the folding enthalpy was -25.9 kcal/mol. The Tm in data set [2] was 50.9 °C.
